{"data": "Measurements gathered from unrelated publications", "note": "Protocols differ between the studies behind these lines."}
{"SMILES": "Cc1nc(Nc2ncc(C(=O)Nc3c(C)cccc3Cl)s2)cc(N2CCN(CCO)CC2)n1", "cell line": "SK-BR-3", "assay": "cell growth or viability, WST-1", "setting": "72 h", "endpoint": "GI50", "result": "1.6 µM"}
{"SMILES": "OC[C@H](Cc1cccc(O)c1)[C@H](CO)Cc1cccc(O)c1", "cell line": "SPCA1", "assay": "cell growth or viability, MTT", "endpoint": "IC50", "result": "61.1 µM"}
{"SMILES": "Nc1nc(N)c(CNCCc2ccc(F)cc2)c(C2CC2)n1", "cell line": "Vero", "assay": "cell growth or viability, SRB", "endpoint": "IC50", "result": "> 100 µM"}
{"SMILES": "N.N.[Cl][Pt][Cl]", "cell line": "SMMC-7721", "assay": "cell growth or viability, MTT", "setting": "48 h", "endpoint": "IC50", "result": "6.43 µM"}
{"SMILES": "Nc1nc(N)c(CNCCc2ccc(Cl)cc2)c(C2CC2)n1", "cell line": "Vero", "assay": "cell growth or viability, SRB", "endpoint": "IC50", "result": "70 µM"}
{"SMILES": "CC1=C(O)C(=O)C=C2C1=CC=C1[C@@]2(C)CC[C@@]2(C)[C@@H]3C[C@](C)(C(=O)O)CC[C@]3(C)CC[C@]12C", "cell line": "SMMC-7721", "assay": "cell growth or viability, MTT", "setting": "20 µM", "endpoint": "inhibition", "result": "70.6%"}
{"SMILES": "COc1cc(O)c(C(=O)/C=C/c2ccc(O)cc2)c(OC)c1", "cell line": "SPCA1", "assay": "cell growth or viability, MTT", "endpoint": "IC50", "result": "25 µM"}
{"SMILES": "Nc1nc(N)c(CNCCc2cccc(Cl)c2)c(C2CC2)n1", "cell line": "Vero", "assay": "cell growth or viability, SRB", "endpoint": "IC50", "result": "76 µM"}
{"SMILES": "N.N.[Cl][Pt][Cl]", "cell line": "M109", "assay": "cell growth or viability, MTT", "endpoint": "IC50", "result": "0.97 µM"}
{"SMILES": "C[S+]([O-])CCCCN=C=S (centres unmarked)", "cell line": "RAW264.7", "assay": "NO release, inhibitor, Griess", "setting": "10 µM, LPS-stimulated", "endpoint": "inhibition", "result": "91.6%"}
{"SMILES": "COc1cc2oc3cc(O)c(OC)c(CC=C(C)C)c3c(=O)c2c(O)c1CC=C(C)C", "cell line": "22Rv1", "assay": "cell growth or viability", "setting": "48 h", "endpoint": "IC50", "result": "27.1 µM"}
{"SMILES": "O=C(CC(=O)C(F)(F)F)C(F)(F)F", "cell line": "HL-60", "assay": "cell growth or viability, resazurin", "setting": "72 h, dark", "endpoint": "IC50", "result": "> 100 µM"}
{"SMILES": "O=C1OC[C@H](Cc2cccc(O)c2)[C@H]1Cc1cccc(O)c1", "cell line": "SPCA1", "assay": "cell growth or viability, MTT", "endpoint": "IC50", "result": "42.2 µM"}
{"SMILES": "C[C@H]1CN(c2ccncc2NC(=O)c2ccc(F)c(-c3c(F)cccc3F)n2)C[C@@H](N)[C@@H]1O", "cell line": "U-266", "assay": "cell growth or viability, thymidine uptake", "endpoint": "GI50", "result": "0.342 µM"}
